Data published in ChEMBL document CHEMBL1143313, “Synthesis of novel 4,6-di(substituted)amino-1,2-dihydro-1,3,5-triazine derivatives as topical antiseptic agents” (2009).

Tests used:
Type in all cases: functional
Escherichia coli [1] = assay: Bactericidal activity against Escherichia coli NIHJ JC-2 preincubated for 5 mins before addition of growth medium measured after 40 to 48 hrs
Escherichia coli [2] = assay: Bactericidal activity against Escherichia coli NIHJ JC-2 preincubated for 1 min before addition of growth medium measured after 40 to 48 hrs
Staphylococcus aureus [3] = assay: Antibacterial activity against Staphylococcus aureus 209PJC after 24 hrs
Summary of the method: (§1)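 Value is the minimal inhibitory concentration (MIC) against the test organism, read after 24 h of incubation.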

Staphylococcus aureus [4] = assay: Bactericidal activity against methicillin-resistant Staphylococcus aureus 97-115 preincubated for 3 mins before addition of growth medium measured after 40 to 48 hrs
Summary of the method: (§2)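 Read-out is the minimal bactericidal concentration (MBC), taken after 1, 3 and 5 min contact of compound with the test organism.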

Pseudomonas aeruginosa [5] = assay: Bactericidal activity against Pseudomonas aeruginosa PAO1 preincubated for 1 min before addition of growth medium measured after 40 to 48 hrs
Escherichia coli [6] = assay: Antibacterial activity against Escherichia coli NIHJ JC-2 after 24 hrs; summary of the method: as §1
Staphylococcus aureus [7] = assay: Antibacterial activity against methicillin-resistant Staphylococcus aureus 97-115 after 24 hrs
Summary of the method: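 Read-out is the minimal inhibitory concentration (MIC), taken after 24 h incubation with the test organism.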

Staphylococcus aureus [8] = assay: Bactericidal activity against Staphylococcus aureus 209PJC preincubated for 1 min before addition of growth medium measured after 40 to 48 hrs
Pseudomonas aeruginosa [9] = assay: Bactericidal activity against Pseudomonas aeruginosa PAO1 preincubated for 5 mins before addition of growth medium measured after 40 to 48 hrs
Staphylococcus aureus [10] = assay: Bactericidal activity against methicillin-resistant Staphylococcus aureus 97-115 preincubated for 5 mins before addition of growth medium measured after 40 to 48 hrs; summary of the method: as §2
Pseudomonas aeruginosa [11] = assay: Antibacterial activity against Pseudomonas aeruginosa PAO1; summary of the method: as §1
Staphylococcus aureus [12] = assay: Bactericidal activity against Staphylococcus aureus 209PJC preincubated for 3 mins before addition of growth medium measured after 40 to 48 hrs
Staphylococcus aureus [13] = assay: Bactericidal activity against Staphylococcus aureus 209PJC preincubated for 5 mins before addition of growth medium measured after 40 to 48 hrs
Pseudomonas aeruginosa [14] = assay: Bactericidal activity against Pseudomonas aeruginosa PAO1 preincubated for 3 mins before addition of growth medium measured after 40 to 48 hrs
Staphylococcus aureus [15] = assay: Bactericidal activity against methicillin-resistant Staphylococcus aureus 97-115 preincubated for 1 min before addition of growth medium measured after 40 to 48 hrs; summary of the method: as §2
Escherichia coli [16] = assay: Bactericidal activity against Escherichia coli NIHJ JC-2 preincubated for 3 mins before addition of growth medium measured after 40 to 48 hrs

Row | SMILES | MBC (Escherichia coli [1]) | MBC (Escherichia coli [2]) | MIC (Staphylococcus aureus [3]) | MBC (Staphylococcus aureus [4]) | MBC (Pseudomonas aeruginosa [5]) | MIC (Escherichia coli [6]) | MIC (Staphylococcus aureus [7]) | MBC (Staphylococcus aureus [8]) | MBC (Pseudomonas aeruginosa [9]) | MBC (Staphylococcus aureus [10]) | MIC (Pseudomonas aeruginosa [11]) | MBC (Staphylococcus aureus [12]) | MBC (Staphylococcus aureus [13]) | MBC (Pseudomonas aeruginosa [14]) | MBC (Staphylococcus aureus [15]) | MBC (Escherichia coli [16])
1 | CC(=O)O.CCCCCCCCCCNC1=NC(C)(C)NC(NCc2ccc(OC)cc2)=N1 | 6.3 µg/mL | 12.5 µg/mL | 0.4 µg/mL | 6.3 µg/mL | 12.5 µg/mL | 25 µg/mL | 0.8 µg/mL | 12.5 µg/mL | 3.1 µg/mL | 6.3 µg/mL | 50 µg/mL | 6.3 µg/mL | 3.1 µg/mL | 3.1 µg/mL | 25 µg/mL | 6.3 µg/mL
2 | CC(=O)O.CCCCCCCCNC1=NC(NCCC)=NC(C)(C)N1 | – | – | 1.6 µg/mL | – | – | 100 µg/mL | 6.3 µg/mL | – | – | – | 100 µg/mL | – | – | – | – | –
3 | CC(=O)O.CCCCCCCCNC1=NC(C)(C)NC(NCc2ccc(C(F)(F)F)cc2)=N1 | 3.1 µg/mL | 3.1 µg/mL | 0.4 µg/mL | 6.3 µg/mL | 12.5 µg/mL | 50 µg/mL | 0.8 µg/mL | 12.5 µg/mL | 6.3 µg/mL | 6.3 µg/mL | 25 µg/mL | 6.3 µg/mL | 6.3 µg/mL | 6.3 µg/mL | 6.3 µg/mL | 3.1 µg/mL
4 | CC(=O)O.CCCCCCCCCCCNC1=NC(C)(C)NC(NCc2ccccc2)=N1 | – | – | 0.4 µg/mL | – | – | 100 µg/mL | 0.8 µg/mL | – | – | – | 100 µg/mL | – | – | – | – | –
5 | CC(=O)O.CCCCCCCCNC1=NC(C)(C)NC(NCc2ccc(Cl)cc2)=N1 | 1.6 µg/mL | 3.1 µg/mL | 0.8 µg/mL | 6.3 µg/mL | 6.3 µg/mL | 25 µg/mL | 0.8 µg/mL | 3.1 µg/mL | 1.6 µg/mL | 6.3 µg/mL | 25 µg/mL | 3.1 µg/mL | 3.1 µg/mL | 1.6 µg/mL | 6.3 µg/mL | 1.6 µg/mL
6 | CC(=O)O.CCCCCCCCNC1=NC(C)(C)NC(NCc2ccccc2Cl)=N1 | 1.6 µg/mL | 3.1 µg/mL | 0.8 µg/mL | 6.3 µg/mL | 6.3 µg/mL | 25 µg/mL | 0.8 µg/mL | 12.5 µg/mL | 1.6 µg/mL | 6.3 µg/mL | 25 µg/mL | 6.3 µg/mL | 6.3 µg/mL | 3.1 µg/mL | 12.5 µg/mL | 3.1 µg/mL
7 | CC(=O)O.CCCCCCCCCNC1=NC(C)(C)NC(NCc2ccc(C)cc2)=N1 | 1.6 µg/mL | 6.3 µg/mL | 0.8 µg/mL | 12.5 µg/mL | 12.5 µg/mL | 25 µg/mL | 0.8 µg/mL | 6.3 µg/mL | 3.1 µg/mL | 12.5 µg/mL | 50 µg/mL | 3.1 µg/mL | 3.1 µg/mL | 3.1 µg/mL | 25 µg/mL | 1.6 µg/mL
8 | CC(=O)O.CCCCCCCNC1=NC(C)(C)NC(Nc2ccccc2)=N1 | – | – | 6.3 µg/mL | – | – | 50 µg/mL | 6.3 µg/mL | – | – | – | 100 µg/mL | – | – | – | – | –
9 | CC(=O)O.CCCCCCCCNC1=NC(C)(C)NC(NCCCCCCCC)=N1 | – | – | 0.8 µg/mL | – | – | 100 µg/mL | 1.6 µg/mL | – | – | – | > 100 µg/mL | – | – | – | – | –
10 | CC(=O)O.CCCCCCCCCCNC1=NC(C)(C)NC(NCc2ccccc2)=N1 | 6.3 µg/mL | 25 µg/mL | 0.4 µg/mL | 6.3 µg/mL | 3.1 µg/mL | 12.5 µg/mL | 0.4 µg/mL | 6.3 µg/mL | 1.6 µg/mL | 6.3 µg/mL | 25 µg/mL | 6.3 µg/mL | 6.3 µg/mL | 3.1 µg/mL | 12.5 µg/mL | 12.5 µg/mL
